Calls of active or inactive are those of the source. The calls are words filed in the database; no cut-off is given here.
Key:
Rattus norvegicus [1] = test: Diuretic activity in Sprague-Dawley rat at 0.3 mg/kg via oral gavage administered 30 mins prior to void induction by loading saline measured upto 4 hrs relative to vehicle treated control; format: functional
How it was run: (§1)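 Acute rat diuresis model in male-unspecified Sprague-Dawley rats, single oral dose, urine collected over 4 h. Urine volume, sodium excretion and potassium excretion expressed as fold increase over vehicle-treated controls; n = 5 per group; significance tested against vehicle.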

Rattus norvegicus [2] = test: Diuretic activity in Sprague-Dawley rat at 1 mg/kg via oral gavage administered 30 mins prior to void induction by loading saline measured upto 4 hrs relative to vehicle treated control; format: functional; how it was run: as §1
[3] = target: T1, Inward rectifier potassium channel 4 (Homo sapiens) (UniProt P48050); test: Inhibition of Kir2.3 (unknown origin) upto 30 uM
T1 sequence (whole entry): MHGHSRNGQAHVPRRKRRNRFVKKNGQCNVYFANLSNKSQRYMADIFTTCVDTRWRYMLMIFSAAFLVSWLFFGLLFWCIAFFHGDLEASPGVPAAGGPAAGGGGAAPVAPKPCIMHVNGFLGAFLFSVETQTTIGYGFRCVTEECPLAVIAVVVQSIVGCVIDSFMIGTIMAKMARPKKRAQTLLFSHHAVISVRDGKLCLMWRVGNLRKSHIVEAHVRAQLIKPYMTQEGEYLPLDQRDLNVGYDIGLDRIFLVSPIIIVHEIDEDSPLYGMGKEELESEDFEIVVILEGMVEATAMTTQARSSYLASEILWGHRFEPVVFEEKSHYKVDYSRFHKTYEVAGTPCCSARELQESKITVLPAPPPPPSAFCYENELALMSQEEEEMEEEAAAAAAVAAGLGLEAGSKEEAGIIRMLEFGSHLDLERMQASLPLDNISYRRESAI

[4] = Half life in dog at 1 mg/kg, iv or 2 mg/kg, po; format: ADME, organism-based, Canis lupus familiaris; conditions: in vivo
Rattus norvegicus [5] = test: Kaliuretic activity in Sprague-Dawley rat at 3 mg/kg via oral gavage administered 30 mins prior to void induction by loading saline measured upto 4 hrs relative to vehicle treated control; format: functional; how it was run: as §1
Cytochrome P450 3A4 = Cytochrome P450 3A4 (Homo sapiens, UniProt P08684); test: Time dependent inhibition of human CYP3A4 at 10 to 50 uM; format: ADME
Sequence of Cytochrome P450 3A4 (P08684 whole entry): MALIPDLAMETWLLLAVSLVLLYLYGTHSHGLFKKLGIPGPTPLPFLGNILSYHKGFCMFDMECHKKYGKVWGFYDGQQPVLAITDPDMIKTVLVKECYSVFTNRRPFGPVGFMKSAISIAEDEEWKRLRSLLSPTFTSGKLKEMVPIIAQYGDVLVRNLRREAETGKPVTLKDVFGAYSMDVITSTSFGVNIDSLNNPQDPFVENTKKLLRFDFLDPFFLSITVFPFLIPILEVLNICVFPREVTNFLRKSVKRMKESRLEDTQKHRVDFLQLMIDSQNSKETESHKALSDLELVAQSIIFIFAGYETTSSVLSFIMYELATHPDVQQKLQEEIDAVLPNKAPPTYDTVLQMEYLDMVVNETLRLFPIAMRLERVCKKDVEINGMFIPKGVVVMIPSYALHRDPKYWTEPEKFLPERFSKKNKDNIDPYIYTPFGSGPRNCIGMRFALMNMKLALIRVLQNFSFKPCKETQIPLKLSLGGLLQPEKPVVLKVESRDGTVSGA

[6] = Drug metabolism in human hepatocytes assessed as glucuronidation at 1 uM measured at 120 mins; format: ADME, cell-based, Hepatocyte; conditions: read-out: Drug metabolism
[7] = Volume of distribution at steady state in rat at 1 mg/kg, iv or 2 mg/kg, po; format: ADME, organism-based; conditions: in vivo, read-out: Vdss
How it was run: (§2)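 Rats dosed once at 1 mg/kg IV and, separately, 2 mg/kg PO, with n = 3. Derived parameters were plasma clearance, Vdss, dose-normalized oral AUC (μM·h·kg/mg), half-life, and oral bioavailability (F%).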

Acetylcholinesterase = Acetylcholinesterase (Homo sapiens, UniProt P22303); test: Inhibition of ACES (unknown origin)
Sequence of Acetylcholinesterase (P22303 whole entry): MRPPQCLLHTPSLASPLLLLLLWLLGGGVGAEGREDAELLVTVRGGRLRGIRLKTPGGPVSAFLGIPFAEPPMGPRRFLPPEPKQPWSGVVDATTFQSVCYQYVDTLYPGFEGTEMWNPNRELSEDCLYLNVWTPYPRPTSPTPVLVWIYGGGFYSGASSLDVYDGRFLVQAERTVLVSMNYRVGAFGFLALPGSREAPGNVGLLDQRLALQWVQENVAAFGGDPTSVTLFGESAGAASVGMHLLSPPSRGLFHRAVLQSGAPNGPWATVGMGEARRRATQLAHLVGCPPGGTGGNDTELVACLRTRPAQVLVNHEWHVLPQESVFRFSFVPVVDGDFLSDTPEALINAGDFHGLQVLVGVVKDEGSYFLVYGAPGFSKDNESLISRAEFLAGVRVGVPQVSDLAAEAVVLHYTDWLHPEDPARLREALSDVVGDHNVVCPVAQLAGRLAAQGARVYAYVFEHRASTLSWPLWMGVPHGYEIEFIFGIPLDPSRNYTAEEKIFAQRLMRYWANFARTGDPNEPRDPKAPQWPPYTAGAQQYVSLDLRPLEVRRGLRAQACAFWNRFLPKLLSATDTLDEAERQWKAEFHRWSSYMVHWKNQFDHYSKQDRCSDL

[8] = target: T2, Voltage-gated inwardly rectifying potassium channel KCNH2 (Homo sapiens, UniProt Q12809); test: Displacement of [35S]MK-499 from human ERG
T2 sequence (Q12809 whole entry): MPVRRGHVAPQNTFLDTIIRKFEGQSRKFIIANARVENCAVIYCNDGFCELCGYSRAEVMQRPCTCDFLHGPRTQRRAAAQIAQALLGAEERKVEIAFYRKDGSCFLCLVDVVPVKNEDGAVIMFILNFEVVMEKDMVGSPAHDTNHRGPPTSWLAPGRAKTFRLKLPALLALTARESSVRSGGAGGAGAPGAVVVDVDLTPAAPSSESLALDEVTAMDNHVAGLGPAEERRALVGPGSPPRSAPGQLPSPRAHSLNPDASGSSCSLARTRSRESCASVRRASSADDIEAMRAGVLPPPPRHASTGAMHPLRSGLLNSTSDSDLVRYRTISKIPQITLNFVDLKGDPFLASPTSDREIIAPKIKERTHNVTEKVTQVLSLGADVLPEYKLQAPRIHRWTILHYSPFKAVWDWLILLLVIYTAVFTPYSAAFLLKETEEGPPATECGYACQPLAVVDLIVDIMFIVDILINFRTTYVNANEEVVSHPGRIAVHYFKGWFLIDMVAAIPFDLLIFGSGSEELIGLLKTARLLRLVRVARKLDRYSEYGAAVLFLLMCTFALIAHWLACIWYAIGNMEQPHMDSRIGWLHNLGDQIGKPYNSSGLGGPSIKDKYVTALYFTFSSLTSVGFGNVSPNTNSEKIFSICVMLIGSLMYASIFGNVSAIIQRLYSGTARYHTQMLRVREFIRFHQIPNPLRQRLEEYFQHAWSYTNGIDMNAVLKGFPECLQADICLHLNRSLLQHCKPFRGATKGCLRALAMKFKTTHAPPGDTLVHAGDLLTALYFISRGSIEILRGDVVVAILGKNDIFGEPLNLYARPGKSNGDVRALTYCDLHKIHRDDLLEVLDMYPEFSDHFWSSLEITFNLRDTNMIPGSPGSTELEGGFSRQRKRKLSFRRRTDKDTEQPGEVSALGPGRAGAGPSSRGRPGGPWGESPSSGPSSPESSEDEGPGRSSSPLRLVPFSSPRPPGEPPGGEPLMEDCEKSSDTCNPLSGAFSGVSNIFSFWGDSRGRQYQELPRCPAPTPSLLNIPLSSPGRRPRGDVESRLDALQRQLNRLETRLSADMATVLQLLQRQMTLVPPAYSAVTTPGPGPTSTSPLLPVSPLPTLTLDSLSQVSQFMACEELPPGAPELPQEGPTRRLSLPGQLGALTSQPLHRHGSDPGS

[9] = target: Sodium channel protein type 5 subunit alpha (Homo sapiens, UniProt Q14524); test: Inhibition of Nav1.5 (unknown origin)
Sequence of Sodium channel protein type 5 subunit alpha (Q14524 whole entry): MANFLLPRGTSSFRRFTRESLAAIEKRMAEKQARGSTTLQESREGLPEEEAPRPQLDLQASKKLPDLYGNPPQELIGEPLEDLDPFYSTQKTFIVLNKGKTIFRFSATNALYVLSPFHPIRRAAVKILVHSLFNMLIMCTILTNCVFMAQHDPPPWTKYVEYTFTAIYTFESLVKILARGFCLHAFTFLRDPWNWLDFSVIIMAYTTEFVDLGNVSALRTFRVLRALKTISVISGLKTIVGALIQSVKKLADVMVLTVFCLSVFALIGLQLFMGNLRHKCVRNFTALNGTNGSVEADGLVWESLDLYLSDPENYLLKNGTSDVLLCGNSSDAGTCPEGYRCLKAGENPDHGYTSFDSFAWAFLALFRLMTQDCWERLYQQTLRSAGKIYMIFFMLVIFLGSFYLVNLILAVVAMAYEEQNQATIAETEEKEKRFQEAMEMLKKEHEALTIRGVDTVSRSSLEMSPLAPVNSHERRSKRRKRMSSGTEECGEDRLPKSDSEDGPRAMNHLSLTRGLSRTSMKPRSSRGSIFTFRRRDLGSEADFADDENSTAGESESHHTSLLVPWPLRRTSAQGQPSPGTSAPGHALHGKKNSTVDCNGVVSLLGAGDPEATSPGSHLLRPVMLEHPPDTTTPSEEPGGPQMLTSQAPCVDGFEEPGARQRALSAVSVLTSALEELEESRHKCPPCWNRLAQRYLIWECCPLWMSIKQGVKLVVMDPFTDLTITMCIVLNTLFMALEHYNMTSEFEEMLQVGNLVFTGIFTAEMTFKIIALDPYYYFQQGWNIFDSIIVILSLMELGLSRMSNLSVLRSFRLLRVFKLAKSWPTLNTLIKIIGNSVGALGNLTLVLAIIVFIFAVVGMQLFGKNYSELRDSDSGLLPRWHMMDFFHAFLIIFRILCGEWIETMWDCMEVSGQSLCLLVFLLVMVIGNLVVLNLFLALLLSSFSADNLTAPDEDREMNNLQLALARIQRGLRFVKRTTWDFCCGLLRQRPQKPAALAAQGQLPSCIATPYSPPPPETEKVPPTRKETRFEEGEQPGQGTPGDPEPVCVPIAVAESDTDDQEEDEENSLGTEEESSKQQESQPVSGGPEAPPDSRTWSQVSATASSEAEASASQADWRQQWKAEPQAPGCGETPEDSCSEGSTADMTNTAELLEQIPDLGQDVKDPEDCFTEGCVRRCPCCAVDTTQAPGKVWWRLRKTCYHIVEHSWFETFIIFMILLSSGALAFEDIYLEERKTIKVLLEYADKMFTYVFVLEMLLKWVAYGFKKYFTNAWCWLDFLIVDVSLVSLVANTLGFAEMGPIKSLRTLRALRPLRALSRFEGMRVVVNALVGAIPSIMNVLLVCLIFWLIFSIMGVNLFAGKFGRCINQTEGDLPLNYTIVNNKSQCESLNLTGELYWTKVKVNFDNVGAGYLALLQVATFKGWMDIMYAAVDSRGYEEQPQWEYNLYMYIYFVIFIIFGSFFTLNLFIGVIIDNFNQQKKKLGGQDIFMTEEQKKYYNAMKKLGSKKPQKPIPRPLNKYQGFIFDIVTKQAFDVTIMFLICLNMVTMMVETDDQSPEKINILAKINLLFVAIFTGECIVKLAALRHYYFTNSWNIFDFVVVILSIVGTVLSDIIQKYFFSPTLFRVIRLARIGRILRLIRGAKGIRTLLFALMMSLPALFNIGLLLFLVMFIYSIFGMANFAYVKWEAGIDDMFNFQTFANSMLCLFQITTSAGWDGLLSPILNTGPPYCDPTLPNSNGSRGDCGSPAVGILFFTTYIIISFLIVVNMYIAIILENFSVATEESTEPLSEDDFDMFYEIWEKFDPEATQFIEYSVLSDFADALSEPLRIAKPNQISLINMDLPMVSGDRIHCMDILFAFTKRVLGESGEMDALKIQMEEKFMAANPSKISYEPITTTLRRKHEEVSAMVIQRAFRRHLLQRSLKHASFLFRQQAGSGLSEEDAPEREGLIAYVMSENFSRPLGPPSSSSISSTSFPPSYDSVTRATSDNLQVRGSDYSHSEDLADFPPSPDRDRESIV

[10] = Cardiotoxicity in vagotomized cardiovascular dog model assessed as effect on QRS complex at plasma concentration <= 11.6 uM at 1 to 7 mg/kg, iv administered during three sequential 30 min periods; format: toxicity, organism-based, Canis lupus familiaris; conditions: in vivo, 0.5 h
How it was run: (§3)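 Anesthetized, vagotomized dogs received IV infusions over sequential periods at 1, 2 and 7 mg/kg (10 mg/kg cumulative). Heart rate, mean arterial pressure and ECG intervals (PR, QRS, QT/QTc) were recorded predose and during each infusion period. Plasma concentrations were measured.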

[11] = Drug metabolism in dog hepatocytes assessed as oxidation at 1 uM measured at 120 mins; format: ADME, cell-based, Canis lupus familiaris, Hepatocyte; conditions: read-out: Drug metabolism
[12] = Drug excretion in bile duct cannulated rat urine; format: ADME; conditions: in vivo
[13] = Drug metabolism in rat hepatocytes assessed as glucuronidation at 1 uM measured at 120 mins; format: ADME, cell-based, Hepatocyte; conditions: read-out: Drug metabolism
Cytochrome P450 2D6 = Cytochrome P450 2D6 (Homo sapiens, UniProt P10635); test: Reversible inhibition of human CYP2D6; format: ADME
Sequence of Cytochrome P450 2D6 (P10635 whole entry): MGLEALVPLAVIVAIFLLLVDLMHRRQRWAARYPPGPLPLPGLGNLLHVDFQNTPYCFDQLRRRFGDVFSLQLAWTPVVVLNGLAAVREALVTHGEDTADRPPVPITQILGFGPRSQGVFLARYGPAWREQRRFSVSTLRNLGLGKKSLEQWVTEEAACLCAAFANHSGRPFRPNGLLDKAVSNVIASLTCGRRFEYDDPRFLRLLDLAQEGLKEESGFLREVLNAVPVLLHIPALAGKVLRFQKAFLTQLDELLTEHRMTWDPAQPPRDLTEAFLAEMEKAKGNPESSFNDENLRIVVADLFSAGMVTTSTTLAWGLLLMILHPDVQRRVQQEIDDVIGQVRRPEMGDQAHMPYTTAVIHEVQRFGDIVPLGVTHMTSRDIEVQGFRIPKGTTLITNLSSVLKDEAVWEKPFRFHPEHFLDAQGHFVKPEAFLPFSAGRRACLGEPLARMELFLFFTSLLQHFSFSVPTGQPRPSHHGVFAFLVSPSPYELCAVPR

[14] = Volume of distribution at steady state in dog at 1 mg/kg, iv or 2 mg/kg, po; format: ADME, organism-based, Canis lupus familiaris; conditions: in vivo, read-out: Vdss
[15] = Drug metabolism in rat hepatocytes assessed as lactone hydrolysis at 1 uM measured at 120 mins; format: ADME, cell-based, Hepatocyte; conditions: read-out: Drug metabolism
[16] = target: T3, Inward rectifier potassium channel 13 (Homo sapiens) (UniProt O60928); test: Inhibition of Kir7.1 (unknown origin) upto 30 uM
T3 sequence (whole entry): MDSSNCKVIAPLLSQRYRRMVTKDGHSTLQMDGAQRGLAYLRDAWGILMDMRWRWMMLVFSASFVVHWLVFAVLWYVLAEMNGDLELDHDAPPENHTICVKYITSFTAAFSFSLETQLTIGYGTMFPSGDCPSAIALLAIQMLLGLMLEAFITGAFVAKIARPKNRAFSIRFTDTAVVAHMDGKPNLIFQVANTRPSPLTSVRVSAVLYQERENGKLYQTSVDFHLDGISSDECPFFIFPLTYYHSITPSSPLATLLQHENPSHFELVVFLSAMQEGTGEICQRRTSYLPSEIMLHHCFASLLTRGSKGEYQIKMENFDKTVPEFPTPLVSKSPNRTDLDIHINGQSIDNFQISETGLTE

[17] = target: T2, Voltage-gated inwardly rectifying potassium channel KCNH2; test: Inhibition of human ERG after 6 mins by electrophysiological assay
[18] = Drug metabolism in rat hepatocytes assessed as oxidation at 1 uM measured at 120 mins; format: ADME, cell-based, Hepatocyte; conditions: 2 h
[19] = Dose normalized AUC in rat at 2 mg/kg, po; format: ADME, organism-based; conditions: in vivo; how it was run: as §2
[20] = Drug metabolism in bile duct cannulated rat assessed as glucuronidation; format: ADME
Rattus norvegicus [21] = test: Natriuretic activity in Sprague-Dawley rat at 3 mg/kg via oral gavage administered 30 mins prior to void induction by loading saline measured upto 4 hrs relative to vehicle treated control; format: functional
How it was run: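 Acute 4 h diuresis/natriuresis study in SD rats given a single oral dose, n = 5 per group. Urinary sodium output is expressed as fold increase over vehicle-treated animals, with significance tested against vehicle.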

[22] = Cardiotoxicity in vagotomized cardiovascular dog model assessed as effect on heart rate at plasma concentration <= 11.6 uM at 1 to 7 mg/kg, iv administered during three sequential 30 min periods; format: toxicity, organism-based, Canis lupus familiaris; conditions: in vivo, 0.5 h; how it was run: as §3
[23] = Cardiotoxicity in vagotomized cardiovascular dog model assessed as effect on mean arterial pressure at plasma concentration <= 11.6 uM at 1 to 7 mg/kg, iv administered during three sequential 30 min periods; format: toxicity, organism-based, Canis lupus familiaris; conditions: in vivo, 0.5 h; how it was run: as §3
Rattus norvegicus [24] = test: Diuretic activity in Sprague-Dawley rat at 10 mg/kg via oral gavage administered 30 mins prior to void induction by loading saline measured upto 4 hrs relative to vehicle treated control; format: functional
How it was run: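 Acute 4 h study in Sprague-Dawley rats after oral dosing, n = 5 per group. Urine volume and sodium and potassium excretion were expressed as fold increase over vehicle-treated animals. Significance was tested versus vehicle (p < 0.05 or p < 0.01).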

[25] = Drug metabolism in dog hepatocytes assessed as glucuronidation at 1 uM measured at 120 mins; format: ADME, cell-based, Canis lupus familiaris, Hepatocyte; conditions: read-out: Drug metabolism
Rattus norvegicus [26] = test: Kaliuretic activity in Sprague-Dawley rat at 1 mg/kg via oral gavage administered 30 mins prior to void induction by loading saline measured upto 4 hrs relative to vehicle treated control; format: functional; how it was run: as §1

Cc1c([C@@H](O)CN2CCN(C[C@H](O)c3ccc4c(c3C)COC4=O)CC2)ccc2c1COC2=O [MK-7145]
fold change (FC) (Rattus norvegicus [1]): 6.4
fold change (FC) (Rattus norvegicus [2]): 8.6
inhibition [3]: inactive
half-life [4]: 1.7 h
fold change (FC) (Rattus norvegicus [5]): 1.4
TDI (Cytochrome P450 3A4): Not Active
metabolised at 2 h, 1 µM [6]: < 1%
Vd [7]: 3.8 L/kg
IC50 (Acetylcholinesterase): 9.94 µM
IC50 [8]: 23 µM
IC50 [9]: > 30 µM
Activity [10]: Non-Toxic
metabolised at 2 h, 1 µM [11]: 15 to 37%
Drug excretion [12]: Metabolite_Detected
metabolised at 2 h, 1 µM [13]: < 1%
IC50 (Cytochrome P450 2D6): > 50 µM
Vd [14]: 7.5 L/kg
metabolised at 2 h, 1 µM [15]: < 1%
inhibition [16]: inactive
IC50 [17]: 22 µM
Drug metabolism [18]: 15 to 37%
AUC/dose [19]: 0.14 µM·kg·h/mg
Drug metabolism [20]: Metabolite_Detected
fold change (FC) (Rattus norvegicus [21]): 8
Activity [22]: Non-Toxic
Activity [23]: Non-Toxic
fold change (FC) (Rattus norvegicus [24]): 9.4
metabolised at 2 h, 1 µM [25]: < 1%
fold change (FC) (Rattus norvegicus [26]): 1.8
